As usually defined, the IC50 is the concentration that gives 50% inhibition.

This is an account of results in paper PMC6437812 (ChemistryOpen, 2019).

For one test, the system named is HER2. Kind of test: Western blot of Hsp90 client protein HER2 in SK-BR-3 cells. It is filed as cell-based, human. The following applies: 20 μM, 12 h. An outline of the steps:
(§1)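 SK‐BR‐3 cells (DMEM, 10 % FBS) were exposed to test compound at 20 μM for 12 h, washed in ice-cold PBS and lysed in SDS sample buffer. Equal lysate amounts went through SDS‐PAGE and PVDF transfer, with blocking in 5 % milk/TBST pH 7.6. Primary antibodies were applied overnight at 4 °C and secondary antibodies 2 h at room temperature. Detection was by ECL.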

The target of test [1] is recombinant human full-length Hsp90α (Homo sapiens, UniProt P07900). Kind of test: FP assay, competition with FITC-GM. It is filed as binding.
In test [2] the test system is breast cancer SK-BR-3 cell line. Kind of test: SRB anti-proliferative assay, SK-BR-3. It is filed as cell-based. The following applies: Homo sapiens, SK-BR-3, 120 h, read-out: SK-BR-3 (IC50±SD, μM) for 120 h. An outline of the steps: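 Cells from ATCC, grown in DMEM with 10 % FBS at 37 °C and 5 % CO2. Seeded in 96-well plates overnight, then exposed to increasing concentrations in triplicate for 72 h, or for a prolonged 120 h. Growth was read by sulforhodamine B staining at OD 510 nm. IC50 came from curve fitting.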

The subject of test [3] is A549 and SK-BR-3 cell lines. Kind of test: Autophagy observed under the microscope. It is filed as cell-based, human. The following applies: 10 μM.
The next test deals with Hsp72. Kind of test: Western blot of Hsp72. It is filed as cell-based, human. Conditions: SK-BR-3 cells, 20 μM, 12 h. Put shortly:
as §1
A general note: A western blot detects proteins with antibodies after separation by electrophoresis.

Consider `Cc1cc(C)n(-c2nc(NN=Cc3c[nH]c4ccccc34)nc(Nc3ccc(Br)cc3)n2)n1` [Compound A1, 4‐(2‐((1H‐indol‐3‐yl)methylene)hydrazinyl)‐N‐(4‐bromophenyl)‐6‐(3,5‐dimethyl‐1H‐pyrazol‐1‐yl)‐1,3,5‐triazin‐2‐amine], for which the “expression of HER2” value with HER2 is given as “obviously reduced”. Moreover, the “competition with FITC-GM for binding to Hsp90α” value in test [1] is recorded as “failed to compete”. In addition, the IC50 in test [2] worked out at 10.8 ± 1.3 µM. The induction of autophagy entry in test [3] was “little autophagy was induced”.
As to `Brc1ccc(Nc2nc(N/N=C\c3c[nH]c4ccccc34)nc(Nc3ccccc3)n2)cc1` [Compound A16], in the test with HER2, the “expression of HER2” value was “obviously reduced”.
Consider `NNc1nc(Nc2ccccc2)nc(Nc2ccc(Br)cc2)n1` [Compound A20], for which the “expression of HER2” value in the test on HER2 is “obviously reduced”.
Consider `NNc1nc(NCc2ccccc2)nc(Nc2ccc(Br)cc2)n1` [Compound A22], for which the “expression of HER2” value in the test on HER2 is recorded as “obviously reduced”.
The same measure, in the same setting: to `CCCNc1nc(NCCC)nc(Nc2ccc(Br)cc2)n1` [Compound A24] belongs “obviously reduced”.
For the molecule `Brc1ccc(Nc2nc(NCc3ccccc3)nc(NCc3ccccc3)n2)cc1` [Compound A25], the “expression of HER2” value in the test on HER2 is “obviously reduced”.
On to `COC1=C2C[C@@H](C)C[C@H](OC)[C@H](O)[C@@H](C)/C=C(\C)[C@H](OC(N)=O)[C@@H](OC)/C=C\C=C(/C)C(=O)NC(=CC1=O)C2=O` [GM, geldanamycin], for which the “induction of Hsp72” value with Hsp72 is on record as “induced”.
